In ChEMBL document CHEMBL3352496, “Design, synthesis and evaluation of novel triazole core based P-glycoprotein-mediated multidrug resistance reversal agents” (Bioorg Med Chem, 2014):

How the values were obtained:
[1] = Resistance factor, ratio of adriamycin IC50 for human K562/A02 cells over-expressing Pgp to adriamycin IC50 for human K562/A02 cells over-expressing Pgp in presence of 5 uM compound; format: functional
In short: (§1)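 MTT on K562/A02 cells exposed to a series of adriamycin concentrations, with or without modulator at 5 µM; 0.1% DMSO as solvent control. Reversal fold = adriamycin IC50 without modulator / IC50 with modulator.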

[2] = Cytotoxicity against human K562/A02 cells at 5 uM after 48 hrs by MTT assay; format: cell-based; details: k562/a02, 48 h
In short: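 Adriamycin-selected K562/A02 cells given test compound alone at 5 µM for 48 h; cytotoxicity scored by MTT as intrinsic growth inhibition.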

[3] = Reversal of P-gp-mediated multidrug resistance in human K562/A02 cells assessed as reduction of adriamycin IC50 at 5 uM after 48 hrs by MTT assay; format: cell-based; details: K562/A02, 48 h; in short: as §1
[4] = Resistance factor, ratio of adriamycin IC50 for human K562/A02 cells over-expressing Pgp to adriamycin IC50 for human K562/A02 cells over-expressing Pgp in presence of 5 uM compound incubated for 24 hrs prior to adriamycin treatment; format: functional
In short: (§2)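 K562/A02 cells incubated 24 h with 5 µM modulator, verapamil or vehicle, then washed with growth medium. […] Reversal fold = IC50 without modulator / IC50 with modulator. Two to three experiments, mean ± SEM.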

[5] = Reversal of P-gp-mediated multidrug resistance in human K562/A02 cells assessed as reduction of adriamycin IC50 at 0.078 uM after 48 hrs by MTT assay; format: cell-based; details: K562/A02, 48 h
In short: (§3)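 K562/A02 (P-gp-overexpressing) cells given graded adriamycin plus modulator at 2.5, 1.25, 0.625, 0.31, 0.156, 0.078 or 0.04 µM; verapamil 2.5 µM as positive control; adriamycin IC50 by MTT. Reversal fold = IC50 without modulator / IC50 with modulator. Two to three experiments, mean ± SEM.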

[6] = Reversal of P-gp-mediated multidrug resistance in human K562/A02 cells assessed as reduction of adriamycin IC50 at 1.25 uM after 48 hrs by MTT assay; format: cell-based; details: K562/A02, 48 h; in short: as §3
K562/A02 [7] = experiment: Inhibition of P-gp mediated efflux in human K562/A02 cells assessed as intracellular rhodamine-123 accumulation at 5 uM incubated for 60 mins prior to substrate addition measured after 90 mins by flow cytometry relative to DMSO control
[8] = Resistance factor, ratio of adriamycin IC50 for human K562/A02 cells over-expressing Pgp to adriamycin IC50 for human K562/A02 cells over-expressing Pgp in presence of 5 uM compound incubated for 24 hrs followed by adriamycin treatment 6 hrs post compound washout; format: functional; in short: as §2
[9] = Resistance factor, ratio of adriamycin IC50 for human K562/A02 cells over-expressing Pgp to adriamycin IC50 for human K562/A02 cells over-expressing Pgp in presence of 2.5 uM compound; format: functional; in short: as §3
K562/A02 [10] = experiment: Reversal of P-gp-mediated multidrug resistance in human K562/A02 cells assessed as reduction of adriamycin IC50 after 48 hrs by MTT assay; format: cell-based
[11] = Cytotoxicity against human K562/A02 cells after 48 hrs by MTT assay; format: functional, cell-based; details: K562/A02, 48 h
[12] = Resistance factor, ratio of adriamycin IC50 for human K562/A02 cells over-expressing Pgp to adriamycin IC50 for human K562/A02 cells over-expressing Pgp in presence of 5 uM compound incubated for 24 hrs followed by adriamycin treatment post compound washout; format: functional; in short: as §2
[13] = Reversal of P-gp-mediated multidrug resistance in human K562/A02 cells assessed as reduction of adriamycin IC50 at 0.04 uM after 48 hrs by MTT assay; format: cell-based; details: K562/A02, 48 h; in short: as §3
K562/A02 [14] = experiment: Inhibition of P-gp mediated efflux in human K562/A02 cells assessed as intracellular rhodamine-123 accumulation at 5 uM incubated for 60 mins prior to substrate addition measured after 90 mins by flow cytometry relative to control; format: cell-based
In short: (§4)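 K562 and K562/A02 cells pretreated 60 min with 0.5, 2.5 or 5 µM test compound or verapamil, then 5 µM rhodamine-123 added for 90 min. Cells washed twice with PBS and resuspended in medium; mean fluorescence read by flow cytometry. Fold change taken against 0.1% DMSO control in each cell group. Three independent experiments, mean ± SD.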

[15] = Resistance factor, ratio of adriamycin IC50 for human K562/A02 cells over-expressing Pgp to adriamycin IC50 for human K562/A02 cells over-expressing Pgp in presence of 0.31 uM compound; format: functional; in short: as §3
[16] = Resistance factor, ratio of adriamycin IC50 for human K562/A02 cells over-expressing Pgp to adriamycin IC50 for human K562/A02 cells over-expressing Pgp in presence of 0.078 uM compound; format: functional; in short: as §3
[17] = Reversal of P-gp-mediated multidrug resistance in human K562/A02 cells assessed as reduction of adriamycin IC50 at 5 uM incubated for 24 hrs prior to adriamycin treatment measured after 48 hrs by MTT assay; format: cell-based; in short: as §2
K562/A02 [18] = experiment: Inhibition of P-gp mediated efflux in human K562/A02 cells assessed as intracellular rhodamine-123 accumulation at 2.5 uM incubated for 60 mins prior to substrate addition measured after 90 mins by flow cytometry relative to control; format: cell-based; in short: as §4
[19] = Reversal of P-gp-mediated multidrug resistance in human K562/A02 cells assessed as reduction of adriamycin IC50 at 2.5 uM after 48 hrs by MTT assay; format: cell-based; details: K562/A02, 48 h; in short: as §3
[20] = Resistance factor, ratio of adriamycin IC50 for human K562/A02 cells over-expressing Pgp to adriamycin IC50 for human K562/A02 cells over-expressing Pgp in presence of 0.156 uM compound; format: functional; in short: as §3
K562/A02 [21] = experiment: Inhibition of P-gp mediated efflux in human K562/A02 cells assessed as intracellular rhodamine-123 accumulation incubated for 60 mins prior to substrate addition measured after 90 mins by flow cytometry relative to control; format: cell-based; in short: as §4
[22] = Resistance factor, ratio of adriamycin IC50 for human K562/A02 cells over-expressing Pgp to adriamycin IC50 for human K562/A02 cells over-expressing Pgp in presence of 0.625 uM compound; format: functional; in short: as §3
[23] = Resistance factor, ratio of adriamycin IC50 for human K562/A02 cells over-expressing Pgp to adriamycin IC50 for human K562/A02 cells over-expressing Pgp in presence of 1.25 uM compound; format: functional; in short: as §3
[24] = Resistance factor, ratio of adriamycin IC50 for human K562/A02 cells over-expressing Pgp to adriamycin IC50 for human K562/A02 cells over-expressing Pgp in presence of 0.04 uM compound; format: functional; in short: as §3
[25] = Reversal of P-gp-mediated multidrug resistance in human K562/A02 cells assessed as reduction of adriamycin IC50 at 0.625 uM after 48 hrs by MTT assay; format: cell-based; details: K562/A02, 48 h; in short: as §3
[26] = Reversal of P-gp-mediated multidrug resistance in human K562/A02 cells assessed as reduction of adriamycin IC50 at 5 uM incubated for 24 hrs followed by adriamycin treatment post compound washout measured after 48 hrs by MTT assay; format: cell-based; in short: as §2
[27] = Reversal of P-gp-mediated multidrug resistance in human K562/A02 cells assessed as reduction of adriamycin IC50 at 5 uM incubated for 24 hrs followed by adriamycin treatment 12 hrs post compound washout measured after 48 hrs by MTT assay; format: cell-based; in short: as §2
[28] = Resistance factor, ratio of adriamycin IC50 for human K562/A02 cells over-expressing Pgp to adriamycin IC50 for human K562/A02 cells over-expressing Pgp in presence of 5 uM compound incubated for 24 hrs followed by adriamycin treatment 12 hrs post compound washout; format: functional; in short: as §2
[29] = Reversal of P-gp-mediated multidrug resistance in human K562/A02 cells assessed as reduction of adriamycin IC50 at 0.156 uM after 48 hrs by MTT assay; format: cell-based; details: K562/A02, 48 h; in short: as §3
[30] = Cytotoxicity against human GES-1 cells after 48 hrs by MTT assay; format: cell-based; details: GES1, 48 h
[31] = Reversal of P-gp-mediated multidrug resistance in human K562/A02 cells assessed as reduction of adriamycin IC50 at 0.31 uM after 48 hrs by MTT assay; format: cell-based; details: K562/A02, 48 h; in short: as §3
K562/A02 [32] = experiment: Inhibition of P-gp mediated efflux in human K562/A02 cells assessed as intracellular rhodamine-123 accumulation at 0.5 uM incubated for 60 mins prior to substrate addition measured after 90 mins by flow cytometry relative to control; format: cell-based; in short: as §4
[33] = Reversal of P-gp-mediated multidrug resistance in human K562/A02 cells assessed as reduction of adriamycin IC50 at 5 uM incubated for 24 hrs followed by adriamycin treatment 6 hrs post compound washout measured after 48 hrs by MTT assay; format: cell-based; in short: as §2

In the case of `COc1cc2c(cc1OC)CN(CCn1cc(COc3ccccc3NC(=O)c3cnc4ccccc4c3)nn1)CC2`, the “Ratio IC50” value [1] is reported as 6.1, the Activity [2] is reported as < 10% and the IC50 [3] is reported as 8.89 µM.

With `COc1cc(OC)cc(C(=O)Nc2ccccc2OCc2cn(CCN3CCc4cc(OC)c(OC)cc4C3)nn2)c1` the “Ratio IC50” value [1] was 3.9, the Activity [2] was < 10% and the IC50 [3] was 13.8 µM.

In the case of `COc1cc2c(cc1OC)CN(CCn1cc(COc3ccccc3NC(=O)c3ccccc3)nn1)CC2`, the “Ratio IC50” value [1] is reported as 5, the Activity [2] is reported as < 10% and the IC50 [3] is reported as 10.8 µM.

For `COc1cc2c(cc1OC)CN(CCn1cc(COc3ccccc3NC(=O)c3cccc(Cl)c3)nn1)CC2`, the “Ratio IC50” value [1] was 4.9, the Activity [2] was < 10% and the IC50 [3] was 11 µM.

For `COc1cc2c(cc1OC)CN(CCn1cc(COc3ccccc3NC(=O)c3cccc(C)c3)nn1)CC2`, the “Ratio IC50” value [1] was 7.6, the Activity [2] was < 10% and the IC50 [3] was 7.16 µM.

For `COc1cc2c(cc1OC)CN(CCn1cc(COc3ccccc3NC(=O)c3ccc(Cl)cc3)nn1)CC2`, the “Ratio IC50” value [1] was 10.4, the Activity [2] was < 10% and the IC50 [3] was 5.21 µM.

For `COc1cc2c(cc1OC)CN(CCn1cc(COc3ccccc3NC(=O)c3ccc(C(C)(C)C)cc3)nn1)CC2`, the “Ratio IC50” value [4] was 37.4, the IC50 [5] was 43.8 µM and the IC50 [6] was 3.14 µM. The Ratio (K562/A02 [7]) was 2.4, the “Ratio IC50” value [8] was 2.4 and the “Ratio IC50” value [9] was 18.5. The Activity (K562/A02 [10]) was “Dose-dependent effect”, the IC50 [11] was > 80 µM and the “Ratio IC50” value [12] was 7.7. For the same compound, the IC50 [13] was 32.9 µM, the fold change (FC) (K562/A02 [14]) was 4.04 and the “Ratio IC50” value [15] was 8.6. The “Ratio IC50” value [16] was 1.3, the IC50 [17] was 2.16 µM and the fold change (FC) (K562/A02 [18]) was 2.4. The IC50 [19] was 2.97 µM, the “Ratio IC50” value [20] was 1.5 and the inhibition (K562/A02 [21]) was “Dose-dependent effect”. The “Ratio IC50” value [22] was 10.5, the “Ratio IC50” value [23] was 17.4 and the “Ratio IC50” value [1] was 32.5. For the same compound, the “Ratio IC50” value [24] was 1.6, the IC50 [25] was 5.2 µM and the IC50 [26] was 11 µM. The Activity [2] was < 10%, the IC50 [27] was 54.5 µM and the “Ratio IC50” value [28] was 1.5. The IC50 [29] was 37 µM, the IC50 [30] was > 80 µM and the IC50 [31] was 6.39 µM. It also gave a fold change (FC) (K562/A02 [32]) of 1.55, an IC50 [33] of 35.6 µM and an IC50 [3] of 1.67 µM.

In the case of `COc1cc2c(cc1OC)CN(CCn1cc(COc3ccccc3NC(=O)c3ccccc3OC)nn1)CC2`, the “Ratio IC50” value [1] is reported as 8.1, the Activity [2] is reported as < 10% and the IC50 [3] is reported as 6.75 µM.

With `COc1cc2c(cc1OC)CN(CCn1cc(COc3ccccc3NC(=O)c3cc(OC)c(OC)c(OC)c3)nn1)CC2` the “Ratio IC50” value [1] was 16.8, the Activity [2] was < 10% and the IC50 [3] was 3.23 µM.

With `COc1cc2c(cc1OC)CN(CCn1cc(COc3ccccc3NC(=O)c3cccnc3)nn1)CC2` the “Ratio IC50” value [1] was 2.9, the Activity [2] was < 10% and the IC50 [3] was 18.9 µM.
